DENV2 CPE: DENV2-induced cell death inhibition; DENV2-infected cells, cytopathic effect rescue, plate reader; CPE inhibition, % at 9.99 µM; 350,000 compounds, 1.7% hits; AID 651640; in the data active = CPE inhibition above about 20%, passing the limit was not always enough; inconclusive = no clear call, values can overlap the other calls; tested in BHK-21 cells;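 note: 0% = median of neutral control wells and 100% = median of positive control wells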
PGC1a acetyl inh: lowers PGC1a acetylation signal in U2OS cells. 350,000 compounds, 0.17% hits. AlphaScreen anti-acetyl-lysine; with virally co-expressed GCN5 acetyltransferase. inhibition, % at 15.6 µM;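 active = every replicate shows inhibition of at least 40%; inconclusive = mean inhibition at least 40% but some replicate below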;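 note: 0% = neutral control wells and 100% = positive control wells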
SIRT5 block: inhibitors of human sirtuin-5 desuccinylase; Purified SirT5, succinyl-peptide AMC, trypsin-coupled fluorescence; Q9NXA8; inhibition, % at 15 µM; 330,000 compounds, 1.1% hits; in the data active = inhibition above about 15%; inconclusive = no clear call, values can overlap the other calls
Target sequence (Q9NXA8 whole entry, looked up): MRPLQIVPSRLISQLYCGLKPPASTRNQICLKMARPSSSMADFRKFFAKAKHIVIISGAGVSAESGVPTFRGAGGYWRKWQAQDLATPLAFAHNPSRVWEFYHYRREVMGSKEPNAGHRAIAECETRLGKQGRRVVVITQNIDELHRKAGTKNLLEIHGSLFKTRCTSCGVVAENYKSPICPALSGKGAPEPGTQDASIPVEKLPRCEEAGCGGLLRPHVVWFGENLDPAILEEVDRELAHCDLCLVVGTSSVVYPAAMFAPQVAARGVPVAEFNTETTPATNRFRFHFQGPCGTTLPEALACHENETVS
S100A4 MyoIIA: blocks human S100A4 binding to myosin IIA peptide; S100A4/TAMRA-MyoIIA peptide fluorescence polarization; inhibition, % at 10.7 µM; 360,000 compounds, 0.14% hits; AID 652163;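 active = mean inhibition of at least 70% across replicates, with every replicate also reaching that level; inconclusive = mean inhibition reaches 70% but some replicates fall short; inactive = mean inhibition below 70%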
Target sequence (P26447 whole entry, looked up): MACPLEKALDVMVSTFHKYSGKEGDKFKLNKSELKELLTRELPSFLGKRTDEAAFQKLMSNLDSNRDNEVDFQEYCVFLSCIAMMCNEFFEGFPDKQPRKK
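Test system: S100A4 monomer protein; Medium: HEPES pH 7.2 with CaCl2, KCl, NaCl, DTT, Triton; Probe or stimulus: TAMRA-labelled myosin IIA heavy-chain peptide probe, 5 nM; Doses: one dose per compound; Times: polarization read 5 min after assay mix addition, stable 5–60 min; Benchmarks: neutral control DMSO, positive control TFP.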
C2C12 statin: suppressors of simvastatin-induced myotoxicity in C2C12 myotubes; ATP luminescence, 48 h; scaled: DMSO 0, geranylgeraniol control 100; rescue of ATP level, % at 7.49 µM; 330,000 compounds, 0.78% hits;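 active = mean ATP rescue above about 67%, or every replicate alone reaching that limit, limit read from the data, passing the limit was not always enough; inconclusive = no clear call, values can overlap the other calls; inactive = mean under the limit and some replicate under it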;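 note: myotubes were challenged with 10 µM simvastatin during compound exposure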
An asterisk follows results filed as active; ? = inconclusive; . = no result given. Most compounds without a hit are left out; they make up all but 2.9% or so of the library.

SMILES | DENV2 CPE | PGC1a acetyl inh | SIRT5 block | S100A4 MyoIIA | C2C12 statin
CC(C)(C)OC(=O)N1O[C@H]2C=C[C@@H]1C2 | 9.7 | . | . | 3.5 | .
COCC(=O)N1C[C@@H](C)[C@@H](OC)CN(C)C(=O)c2cc(NC(=O)c3ccc(OC)cc3)ccc2OC[C@H]1C | 34.2* | -6.9 | -3.3 | 27.2 | 0.9
CO[C@H]1CN(C)C(=O)c2ccc(NC(=O)C3CC3)cc2OC[C@H](C)N(C(=O)Cc2ccccn2)C[C@@H]1C | -7.2 | -6.2 | 0.4 | 2.7 | -12.0
CC(C)(CO)CNC(=O)CCc1nnc(Cc2ccc(-c3ccccc3)cc2)o1 | 1.5 | -6.1 | 25.6* | -2.5 | .
O=C(c1ccccc1Cc1ccccc1)N1CCN(S(=O)(=O)c2ccccc2)CC1 | 68.2* | 3.6 | -2.0 | -1.0 | 6.7
CN(C)CC(=O)Nc1ccc2c(c1)[C@@H]1C[C@H](CC(=O)NCc3ccccc3)O[C@H](CO)[C@@H]1O2 | -6.5 | -1.7 | -3.1 | 9.2 | -1.4
CS(=O)(=O)NCc1ccc(C(=O)NCCOc2ccccc2)cc1 | 30.7* | -2.3 | -6.5 | -2.8 | -14.2
O=C(c1ccccc1F)N1C[C@@H]2[C@H](c3ccccc31)[C@@H](CO)N2C(=O)c1ccccc1 | 9.8 | 2.3 | -1.4 | -2.1 | -1.1
C[C@@H]1CN([C@H](C)CO)C(=O)c2cc(NS(=O)(=O)c3ccc(Cl)cc3)ccc2O[C@@H](C)CCCCO[C@H]1CN(C)Cc1ccc(C(F)(F)F)cc1 | -2.6 | 7.3 | 9.8 | 9.9 | .
COCCOC(=O)N1C(=O)[C@@]2(c3cc(C#CCCO)ccc31)[C@H](c1ccccc1OCCO)N1[C@H](c3ccccc3)[C@H](c3ccccc3)OC(=O)[C@H]1[C@@H]2C(=O)N1CCN(c2ncccn2)CC1 | -0.4 | . | 19.0* | -0.2 | .
CCc1ccc(OCC(=O)NNC(=O)c2cc3ccccc3o2)cc1 | 0.0 | 4.1 | -2.7 | -2.0 | 81.0*
O=C1NN=C(c2ccc(Cl)cc2)CC1c1cccc(Cl)c1 (stereo unspecified) | . | -3.2 | . | . | 136.9*
Cc1ccccc1S(=O)(=O)N1CC[C@@H]2[C@H]1c1cc(-c3cccc(F)c3)ccc1N(C)[C@H]2CO | 21.7* | -1.2 | . | . | -51.4
Cc1cc(C)n(CCNC(=O)CCc2nnc(CCc3ccccc3)o2)n1 | -4.2 | 0.3 | 15.2* | 12.4 | -6.0
COCC(=O)Nc1ccc2c(c1)[C@H]1C[C@@H](CC(=O)N3CCCCC3)O[C@H](CO)[C@H]1O2 | 2.7 | 4.8 | . | . | 1.5
C[C@H]1CCCCO[C@H](CN(C)C(=O)Nc2ccc3c(c2)OCO3)[C@@H](C)CN([C@@H](C)CO)C(=O)c2cc(NS(=O)(=O)c3ccc(Cl)cc3)ccc2O1 | 51.8* | 5.3 | 1.7 | 0.3 | .
Cc1cc(/C=C2/NC(=O)N(Cc3ccccc3F)C2=O)c(C)n1C(C)C | 3.2 | . | 112.2* | -5.2 | .
COc1cccc(N2CC(C(=O)Nc3ccc(C(=O)OC(C)C)cc3)CC2=O)c1 (stereo unspecified) | . | . | -4.4 | -1.2 | 2.5
CC(=O)NC[C@@H]1[C@@H](c2ccc(-c3ccccc3)cc2)[C@@H](CO)N1C(=O)C1CCC1 | -13.3 | 0.9 | 7.5 | -10.5 | 21.5
Cc1ccc2c(c1)c1c(n2CC(O)CNC2CCCC2)CCCC1 (stereo unspecified) | 27.4* | -5.8 | -4.2 | 5.3 | -8.4
COc1cccc(NC(=O)N(C)C[C@@H]2Oc3cc(-c4ccccc4F)ccc3S(=O)(=O)N([C@H](C)CO)C[C@@H]2C)c1 | ? | -14.1 | 17.0* | -6.0 | -25.3
C[C@@H]1CN([C@H](C)CO)S(=O)(=O)c2ccc(-c3cccc(F)c3)cc2O[C@@H]1CN(C)S(=O)(=O)c1ccc(F)cc1 | -3.0 | 1.7 | 20.0* | 18.4 | -54.4
C[C@H](CO)N1C[C@H](C)[C@H](CN(C)S(=O)(=O)c2ccccc2)Oc2ccc(NC(=O)Nc3ccc4c(c3)OCO4)cc2CC1=O | -4.6 | -4.0 | 16.2* | 7.1 | -93.6
C#CCN(C[C@@H]1[C@@H](OC(=O)NCc2ccccc2F)[C@@H](OC(=O)NCc2ccccc2F)Cn2c(=O)ccc(=O)n21)S(=O)(=O)c1ccc(C)cc1 | -7.9 | 60.4* | . | -6.1 | 3.3
O=c1ccnc(NCCc2ccccc2)[nH]1 | . | 2.7 | . | . | 98.7*
SMILES | DENV2 CPE | PGC1a acetyl inh | SIRT5 block | S100A4 MyoIIA | C2C12 statin
O=[N+]([O-])c1cc(Cl)c2cccnc2c1O | 5.3 | -12.2 | 16.6* | -2.7 | .
Cc1ccccc1C[n+]1cccc2ccccc21 | 30.6* | 20.5 | 1.1 | -2.6 | -6.6
COc1cc(OC)cc(C(=O)Nc2ccccc2C(=O)N2CCCC2)c1 | . | -2.0 | . | . | 114.8*
CO[C@@H]1CN(C)C(=O)c2ccc(NC(=O)c3cccc(F)c3)cc2OC[C@H](C)N(C(C)=O)C[C@@H]1C | 34.1* | -12.1 | -2.2 | 12.4 | 8.2
C[C@H]1CN([C@@H](C)CO)C(=O)c2cc(-c3cccc(F)c3)cnc2O[C@@H]1CN(C)C(=O)Nc1cc(F)ccc1F | 13.0 | 1.2 | -2.0 | -4.4 | 5.9
O=C(C[C@H]1CC[C@H]2[C@@H](COC[C@H](O)CN2S(=O)(=O)c2ccccc2)O1)NCCN1CCCC1 | 2.6 | . | -9.5 | -12.2 | .
O=C(c1ccccc1)N1CCN(C(=O)c2ccc3c(c2)OCO3)CC1 | -5.9 | 2.2 | -3.6 | -6.5 | 0.1
COc1ccc(S(=O)(=O)N(C)C[C@@H]2OCCCC[C@@H](C)Oc3ccc(NS(=O)(=O)c4ccc(F)cc4)cc3C(=O)N([C@@H](C)CO)C[C@H]2C)cc1 | -3.2 | -10.2 | 20.8* | -19.8 | 10.7
C[C@@H]1CN([C@@H](C)CO)C(=O)c2cc(C#CC3CCCC3)cnc2O[C@@H]1CN(C)C(=O)C1CCC1 | -4.2 | -0.5 | 1.4 | 7.3 | .
COCC#Cc1ccc2c(c1)O[C@@H](CN(C)C(=O)c1ccccc1F)[C@@H](C)CN([C@H](C)CO)S2(=O)=O | ? | 3.0 | 4.3 | 5.2 | 13.9
Cc1cccc(S(=O)(=O)N(C)C[C@@H]2OCc3ccccc3-c3ccccc3C(=O)N([C@H](C)CO)C[C@@H]2C)c1 | 5.6 | -0.7 | 4.0 | -4.1 | -28.2
CCCNC(=O)[C@H]1N[C@H]2c3ccc(C4=CCCCC4)c(=O)n3C[C@H]2[C@@H]1CO | -5.2 | . | 17.2* | 1.1 | -21.7
Cc1cccc(CN2C[C@]34C=C[C@@H](C[C@@H]3S2(=O)=O)O4)c1 | 48.1* | . | . | -12.7 | 0.0

Source: PubChem BioAssay (Broad Institute)
